Data from ChEMBL document CHEMBL4371053, “A novel tetrazole analogue of resveratrol is a potent anticancer agent” (Bioorg Med Chem Lett, 2019).
Activity calls are given as the source filed them. The calls are words filed in the database; no cut-off is given here.

How the values were obtained:
[1] = system: SK-MEL-5; assay: Growth inhibition of human SK-MEL-5 cells at 10 uM after 48 hrs by sulforhodamine B assay relative to control; format: functional; conditions: SK-MEL-5, 48 h, values are per cent of control
Method in brief: (§1)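 NCI-60 single-dose screen. Cells exposed to 10⁻⁵ M or to vehicle for 48 h. Growth measured by sulforhodamine B optical density before and after exposure. Reported as percent growth relative to vehicle control and to time-zero cell number; negative values indicate cell kill.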

[2] = system: NCI-H460; assay: Growth inhibition of human NCI-H460 cells at 10 uM after 48 hrs by sulforhodamine B assay relative to control; format: functional; conditions: NCI-H460, 48 h, values are per cent of control; method in brief: as §1
[3] = system: NCI-H522; assay: Growth inhibition of human NCI-H522 cells at 10 uM after 48 hrs by sulforhodamine B assay relative to control; format: functional; conditions: NCI-H522, 48 h, values are per cent of control; method in brief: as §1
[4] = system: DU-145; assay: Growth inhibition of human DU145 cells at 10 uM after 48 hrs by sulforhodamine B assay relative to control; format: functional; conditions: DU-145, 48 h, values are per cent of control; method in brief: as §1
[5] = system: A498; assay: Growth inhibition of human A498 cells at 10 uM after 48 hrs by sulforhodamine B assay relative to control; format: functional; conditions: A498, 48 h, values are per cent of control; method in brief: as §1
[6] = system: SF-539; assay: Growth inhibition of human SF539 cells at 10 uM after 48 hrs by sulforhodamine B assay relative to control; format: functional; conditions: SF-539, 48 h, values are per cent of control; method in brief: as §1
[7] = system: OVCAR-3; assay: Growth inhibition of human OVCAR3 cells at 10 uM after 48 hrs by sulforhodamine B assay relative to control; format: functional; conditions: OVCAR-3, 48 h, values are per cent of control; method in brief: as §1
[8] = system: KM12; assay: Growth inhibition of human KM12 cells at 10 uM after 48 hrs by sulforhodamine B assay relative to control; format: functional; conditions: KM12, 48 h, values are per cent of control; method in brief: as §1
[9] = system: MDA-MB-435; assay: Growth inhibition of human MDA-MB-435 cells at 10 uM after 48 hrs by sulforhodamine B assay relative to control; format: functional; conditions: MDA-MB-435, 48 h, values are per cent of control; method in brief: as §1
[10] = molecular target: Tubulin (Homo sapiens) (UniProt P68371+Q9H4B7+P0DPH7+P68366+Q13509+Q71U36+P04350+Q3ZCM7+P07437+P68363+Q9BQE3+Q6PEY2+Q13885+Q9BVA1+Q9BUF5); assay: Inhibition of tubulin (unknown origin) polymerization at 2 uM by immunoblot analysis; format: protein-complex assay
Method in brief: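 Cell-based assay. Cells were treated with compound at 1.0 and 2.0 μM. Polymerized tubulin (pellet) was separated from unpolymerized tubulin (supernatant), and both fractions were immunoblotted with anti-tubulin antibody.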

Structure (SMILES) | growth, % of control at 10 µM [1] [%] | growth, % of control at 10 µM [2] [%] | growth, % of control at 10 µM [3] [%] | growth, % of control at 10 µM [4] [%] | growth, % of control at 10 µM [5] [%] | growth, % of control at 10 µM [6] [%] | growth, % of control at 10 µM [7] [%] | growth, % of control at 10 µM [8] [%] | growth, % of control at 10 µM [9] [%] | inhibition [10]
COc1ccc(/C(=C/c2cc(OC)c(OC)c(OC)c2)c2nnn[nH]2)cc1OC | 96.4 | 106 | 90.2 | 106 | 89.5 | 96.2 | 118 | 99.8 | 102 | 
COc1ccc(/C=C(/c2ccc([N+](=O)[O-])cc2)c2nnn[nH]2)c2ccccc12 | 97.1 | 103 | 89.4 | 113 | 112 | 104 | 112 | 111 | 105 | Active
COc1ccc(/C=C(/c2cc(OC)c(OC)c(OC)c2)c2nnn[nH]2)cc1 | 94.1 | 110 | 90.3 | 108 | 102 |  | 113 | 102 | 100 | Active
